Consider 19 compounds from ChEMBL document CHEMBL2390870, “Coumarin chalcone fibrates: a new structural class of lipid lowering agents” (2013).

Test [1] relates to Rattus norvegicus. In words: Antihyperlipidemic activity in triton WR-1339-induced Charles-Foster rat assessed as decrease in plasma triglyceride level at 100 mg/kg, po after 18 hrs relative to control. The class given is functional. Also noted: scale not given: the % may be the effect or the level left. The method, boiled down:
(§1)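 Male adult Charles Foster rats (200–225 g), six per group; hyperlipidemia induced by triton WR-1339 400 mg/kg i.p.; test agent macerated with 0.2% w/v gum acacia in water and given orally at the same time, with diet withdrawn; vehicle to controls. After 18 h, plasma was obtained by centrifugation at 2500 g, 4 °C, 10 min and diluted 1:3 in saline. Mean ± SD; Student's t-test.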

Test [2] relates to Rattus norvegicus. As to the kind of experiment: Antihyperlipidemic activity in triton WR-1339-induced Charles-Foster rat assessed as decrease in plasma phospholipid level at 100 mg/kg, po after 18 hrs relative to control. It counts as functional. On the set-up: scale not given: the % may be the effect or the level left. The method, boiled down: as §1
For test [3], the system named is Rattus norvegicus. As to the kind of experiment: Antihyperlipidemic activity in triton WR-1339-induced Charles-Foster rat assessed as decrease in plasma total cholesterol level at 100 mg/kg, po after 18 hrs relative to control. Also noted: scale not given: the % may be the effect or the level left. The class given is functional. In outline: as §1
Test [4] has as its system Rattus norvegicus. In words: Antihyperlipidemic activity in triton WR-1339-induced Charles-Foster rat assessed as increase in post heparin lipolytic activity at 100 mg/kg, po after 18 hrs by spectrophotometric analysis relative to control. The class given is functional. In outline: (§2)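 Triton WR-1339 400 mg/kg i.p. in male Charles Foster rats (six per group), with test agent in 0.2% gum acacia given orally at the same time. Post-heparin plasma lipolytic activity read after 18 h as nmol free fatty acids formed/h/ml plasma; percent change; mean ± SD; t-test.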

The test system of test [5] is Rattus norvegicus. In words: Antihyperlipidemic activity in triton WR-1339-induced Charles-Foster rat assessed as increase in post heparin lipolytic activity at 50 mg/kg, po after 18 hrs by spectrophotometric analysis relative to control. It counts as functional. The method, boiled down:
as §2

In test [6] the test system is Rattus norvegicus. In words: Antihyperlipidemic activity in triton WR-1339-induced Charles-Foster rat assessed as increase in plasma HDL level at 100 mg/kg, po after 18 hrs. On the set-up: dose 100 mg/kg. It counts as functional, organism-based. In outline:
as §1

In test [7] the test system is Rattus norvegicus. In words: Antihyperlipidemic activity in triton WR-1339-induced Charles-Foster rat assessed as decrease in plasma total cholesterol level at 50 mg/kg, po after 18 hrs relative to control. The class given is functional. On the set-up: scale not given: the % may be the effect or the level left. In outline:
as §1

The test system of test [8] is Rattus norvegicus. In words: Antihyperlipidemic activity in triton WR-1339-induced Charles-Foster rat assessed as decrease in plasma LDL level at 100 mg/kg, po after 18 hrs. It counts as functional, organism-based. Also noted: dose 100 mg/kg. The method, boiled down: as §1
Test [9] relates to Rattus norvegicus. In words: Antihyperlipidemic activity in triton WR-1339-induced Charles-Foster rat assessed as increase in post heparin lipolytic activity at 200 mg/kg, po after 18 hrs by spectrophotometric analysis relative to control. The class given is functional. The method, boiled down: as §2
Test [10] concerns Rattus norvegicus. In words: Antihyperlipidemic activity in triton WR-1339-induced Charles-Foster rat assessed as decrease in plasma VLDL level at 100 mg/kg, po after 18 hrs. It counts as functional, organism-based. On the set-up: dose 100 mg/kg. In outline: as §1
Test [11] concerns Rattus norvegicus. As to the kind of experiment: Antihyperlipidemic activity in triton WR-1339-induced Charles-Foster rat assessed as decrease in plasma phospholipid level at 200 mg/kg, po after 18 hrs relative to control. It counts as functional. Also noted: scale not given: the % may be the effect or the level left. The method, boiled down: as §1
Test [12] deals with Rattus norvegicus. As to the kind of experiment: Antihyperlipidemic activity in triton WR-1339-induced Charles-Foster rat assessed as decrease in plasma triglyceride level at 50 mg/kg, po after 18 hrs relative to control. On the set-up: scale not given: the % may be the effect or the level left. The class given is functional. The method, boiled down:
as §1

The subject of test [13] is Rattus norvegicus. As to the kind of experiment: Antihyperlipidemic activity in triton WR-1339-induced Charles-Foster rat assessed as decrease in plasma phospholipid level at 50 mg/kg, po after 18 hrs relative to control. It counts as functional. Also noted: scale not given: the % may be the effect or the level left. The method, boiled down: as §1
Test [14] has as its system Rattus norvegicus. As to the kind of experiment: Antihyperlipidemic activity in triton WR-1339-induced Charles-Foster rat assessed as increase in liver lipoprotein lipase activity at 100 mg/kg, po after 18 hrs. It counts as functional, organism-based. Also noted: dose 100 mg/kg.
Test [15] concerns Rattus norvegicus. In words: Antihyperlipidemic activity in triton WR-1339-induced Charles-Foster rat assessed as decrease in plasma total cholesterol level at 200 mg/kg, po after 18 hrs relative to control. The class given is functional. On the set-up: scale not given: the % may be the effect or the level left. In outline: as §1
For test [16], the system named is Rattus norvegicus. As to the kind of experiment: Antihyperlipidemic activity in triton WR-1339-induced Charles-Foster rat assessed as decrease in plasma triglyceride level at 200 mg/kg, po after 18 hrs relative to control. On the set-up: scale not given: the % may be the effect or the level left. It counts as functional. In outline: as §1

Structures are written as SMILES. Active and inactive are the calls of the source. The rule behind the calls is not given here.

In the case of `CCOC(=O)c1cc2cc(/C=C/C(=O)c3ccc(OC(C)C(=O)OCC)cc3)cc(C(C)CC)c2oc1=O` (stereo unspecified), the Activity is 9% in the test with Rattus norvegicus [1], 9% in the test on Rattus norvegicus [2], 10% with Rattus norvegicus [3] and 5% in the test on Rattus norvegicus [4].
Turning to `CCOC(=O)COc1ccc(C(=O)/C=C/c2cc(C(C)CC)c3oc(=O)c(C(=O)OCC)cc3c2)cc1` (stereo unspecified), the Activity in the test on Rattus norvegicus [1] turned out to be 11%; in the test on Rattus norvegicus [2], 12%; with Rattus norvegicus [3], 11%; with Rattus norvegicus [4], 8%.
For `CCC(C)c1cc(/C=C/C(=O)c2ccc(OCC(=O)O)cc2)cc2cc(C(=O)O)c(=O)oc12` (stereo unspecified), the Activity in the test with Rattus norvegicus [1] is listed as 9%; in the test on Rattus norvegicus [2], 9%; with Rattus norvegicus [3] it was 8%; in the test on Rattus norvegicus [4] it was 3%.
As to `CCOC(=O)c1cc2cc(/C=C/C(=O)c3ccc(OC(CC)C(=O)OCC)cc3)cc(C)c2oc1=O` (stereo unspecified), the Activity is on record as 14% in the test on Rattus norvegicus [1], 15% in the test on Rattus norvegicus [2], 14% with Rattus norvegicus [3] and 10% in the test on Rattus norvegicus [4].
On to `Cc1cc(/C=C/C(=O)c2ccc(OC(C)C(=O)O)cc2)cc2cc(C(=O)O)c(=O)oc12` (stereo unspecified), for which the Activity in the test with Rattus norvegicus [5] turned out to be 12%; in the test with Rattus norvegicus [7], 16%; in the test on Rattus norvegicus [9] it was 17%; in the test on Rattus norvegicus [1], 25%; in the test with Rattus norvegicus [11], 24%; in the test with Rattus norvegicus [2], 24%. Besides, the Activity in the test with Rattus norvegicus [12] turned out to be 14%; in the test on Rattus norvegicus [13] it was 15%; in the test with Rattus norvegicus [15], 27%; in the test on Rattus norvegicus [3], 26%; in the test on Rattus norvegicus [4], 17%; in the test on Rattus norvegicus [16] it was 26%. The result in the test on Rattus norvegicus [6], in the test with Rattus norvegicus [8], in the test with Rattus norvegicus [10] and in the test on Rattus norvegicus [14] was Active.
As to `CCOC(=O)CCCOc1ccc(C(=O)/C=C/c2cc(C)c3oc(=O)c(C(=O)OCC)cc3c2)cc1`, the Activity in the test with Rattus norvegicus [1] came out at 16%; in the test on Rattus norvegicus [2], 17%; in the test with Rattus norvegicus [3] it was 19%; in the test on Rattus norvegicus [4], 12%.
For `CCOC(=O)COc1ccc(C(=O)/C=C/c2cc(C)c3oc(=O)c(C(=O)OCC)cc3c2)cc1`, the Activity with Rattus norvegicus [1] is listed as 8%; in the test with Rattus norvegicus [2], 8%; with Rattus norvegicus [3], 6%; in the test with Rattus norvegicus [4] it was 2%.
On to `CCOC(=O)c1cc2cc(/C=C/C(=O)c3ccc(OC(C)C(=O)OCC)cc3)cc(C)c2oc1=O` (stereo unspecified), for which the Activity amounted to 11% in the test on Rattus norvegicus [1], 12% in the test on Rattus norvegicus [2], 10% in the test with Rattus norvegicus [3] and 6% in the test on Rattus norvegicus [4].
As for `CCC(C)c1cc(/C=C/C(=O)c2ccc(OC(C)(C)C(=O)O)cc2)cc2cc(C(=O)O)c(=O)oc12` (stereo unspecified), the Activity in the test on Rattus norvegicus [1] turned out to be 9%; with Rattus norvegicus [2], 8%; with Rattus norvegicus [3], 8%; in the test with Rattus norvegicus [4], 4%.
Turning to `CC(C)c1cc(/C=C/C(=O)c2ccc(OCC(=O)O)cc2)cc2cc(C(=O)O)c(=O)oc12`, the Activity with Rattus norvegicus [1] was determined as 8%; in the test on Rattus norvegicus [2], 7%; in the test with Rattus norvegicus [3] it was 9%; in the test with Rattus norvegicus [4], 3%.
For `Cc1ccc(C)c(OCCCC(C)(C)C(=O)O)c1` [GEMFIBROZIL] the same measures were 33%, 30%, 32% and 19%.
For `CCOC(=O)CCCOc1ccc(C(=O)/C=C/c2cc(C(C)(C)C)c3oc(=O)c(C(=O)OCC)cc3c2)cc1`, in that order: 11%, 11%, 12% and 5%.
For `CCOC(=O)CCCOc1ccc(C(=O)/C=C/c2cc(C(C)CC)c3oc(=O)c(C(=O)OCC)cc3c2)cc1` (stereo unspecified) the same measures were 12%, 12%, 13% and 7%.
Take `CCOC(=O)COc1ccc(C(=O)/C=C/c2cc(C(C)C)c3oc(=O)c(C(=O)OCC)cc3c2)cc1`: the Activity in the test with Rattus norvegicus [1] was 22%; with Rattus norvegicus [2] it was 20%; in the test with Rattus norvegicus [3], 21%; in the test on Rattus norvegicus [4], 15%.
For `CCOC(=O)COc1ccc(C(=O)/C=C/c2cc(C(C)(C)C)c3oc(=O)c(C(=O)OCC)cc3c2)cc1` the same measures were 11%, 11%, 13% and 5%.
Regarding `CCOC(=O)c1cc2cc(/C=C/C(=O)c3ccc(OC(C)(C)C(=O)OCC)cc3)cc(C(C)CC)c2oc1=O` (stereo unspecified), the Activity in the test on Rattus norvegicus [5] is listed as 13%; in the test on Rattus norvegicus [7], 18%; in the test with Rattus norvegicus [9], 15%; in the test on Rattus norvegicus [1], 23%; in the test on Rattus norvegicus [11], 24%; in the test on Rattus norvegicus [2], 23%. Besides, the Activity is 16% in the test with Rattus norvegicus [12]; 16% with Rattus norvegicus [13]; 23% in the test on Rattus norvegicus [15]; 22% with Rattus norvegicus [3]; 15% in the test with Rattus norvegicus [4]; 25% in the test on Rattus norvegicus [16].
Turning to `CCOC(=O)C(C)Oc1ccc(C(=O)/C=C/c2cc(C=O)c(O)c(C(C)CC)c2)cc1` (stereo unspecified), the Activity was 11% in the test on Rattus norvegicus [1], 11% in the test with Rattus norvegicus [2], 13% in the test on Rattus norvegicus [3] and 5% in the test with Rattus norvegicus [4].
Consider `CCOC(=O)c1cc2cc(/C=C/C(=O)c3ccc(OC(C)(C)C(=O)OCC)cc3)cc(C)c2oc1=O`, for which the Activity in the test on Rattus norvegicus [1] is listed as 8%; with Rattus norvegicus [2], 10%; in the test on Rattus norvegicus [3], 10%; in the test on Rattus norvegicus [4], 5%.
In the case of `CCOC(=O)C(C)Oc1ccc(C(=O)/C=C/c2cc(C)c(O)c(C=O)c2)cc1` (stereo unspecified), the Activity was determined as 11% in the test with Rattus norvegicus [1], 13% in the test on Rattus norvegicus [2], 12% in the test on Rattus norvegicus [3] and 6% in the test on Rattus norvegicus [4].
